Source: PubChem
TRPC4 agonist = activators of mouse TRPC4 channel, primary screen, Fluo4 calcium, HEK293 TRPC4beta/mu-opioid cells. Fluo4 calcium fluorescence; hits give high values. Short transient receptor potential channel 4 (Mus musculus), Q9QUQ5. hit rate 0.49% among 310,000. B-score at 10 µM;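 active = B-score above 5 SD of library B-scores, and initial fluorescence ratio not above library mean plus 5 SD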;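 note: positive B-score marks a calcium rise read as TRPC4 activation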
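system = HEK293 cells stably co-expressing mouse TRPC4beta and mu-opioid receptor | schedule = Fluo4 dye loading 45 min at room temperature, 110 s recording | measure = B-scored integrated calcium fluorescence ratio | signal = Fluo4 calcium-sensitive dye fluorescence, kinetic, 1 Hz baseline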
TRPC4 inh = inhibitors of mouse TRPC4 channel, primary screen, Fluo4 calcium, HEK293 TRPC4beta/mu-opioid cells. Short transient receptor potential channel 4 (Mus musculus), Q9QUQ5. DAMGO-evoked Fluo4 calcium flux; hits give low values. B-score at 10 µM. hit rate 0.39% among 300,000;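 active = B-score over 3 SD under the library average, no early fluorescence shift, positive overall ratio signal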
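System: stable TRPC4beta/mu-opioid receptor HEK293 cells; Dosing: single-point compound dosing; Measured by: Fluo4 Ca2+ flux fluorescence; Read-out basis: per-well B score of integrated baseline-normalized Fluo4 ratio.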
TRPC6 inh = mouse TRPC6 channel inhibitors, primary screen, cell-based, HEK293, membrane potential dye | Short transient receptor potential channel 6 (Mus musculus), Q61143 | ACh-evoked depolarization; hits give low values | B-score at 10 µM | hit rate 1.1% among 310,000 | AID 2553, 2010;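 active = B-score under library mean minus 3 SD, initial fluorescence not abnormally high, positive integrated signal ratio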;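 note: B-score derived from integrated fluorescence ratio over the kinetic read; more negative B-score means stronger inhibition of depolarization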
TRPC4 potent = positive allosteric modulators of TRPC4, primary screen, cell-based, mouse TRPC4beta, HEK293 mu-opioid, Fluo-4 calcium; Short transient receptor potential channel 4 (Mus musculus), Q9QUQ5; DAMGO EC20, Fluo-4 Ca2+ flux; hits give high values; B-score at 10 µM; hit rate 0.42% among 310,000;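 active = B-score of calcium response area above 5 SD of library B-scores, with initial fluorescence ratio within 5 SD of library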
TRPC6 act = mouse TRPC6 channel activators, primary screen, cell-based, HEK293, membrane potential dye. Short transient receptor potential channel 6 (Mus musculus), Q61143. HEK293-TRPC6 membrane potential dye fluorescence; hits give high values. B-score at 10 µM. hit rate 0.13% among 310,000. AID 2550, 2010;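 active = B-score of the integrated fluorescence ratio above library mean plus 3 SD, and starting fluorescence ratio within library mean plus 5 SD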;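 note: higher score means more depolarization so channel activation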
Numbers stand for hits; – = inactive. A selection: hits, their analogues and other compounds. The true share with any hit is near 2.3%.

SMILES	TRPC4 agonist	TRPC4 inh	TRPC6 inh	TRPC4 potent	TRPC6 act
COc1ccc(-c2csc(NC(=O)Cc3cccc4ccccc34)c2C(=O)O)cc1	–	-7	–	–	–
CC(=O)O[C@@H]1[C@@H](OC(C)=O)[C@H](n2ccc3cc([N+](=O)[O-])ccc32)OC[C@@H]1OC(C)=O	–	–	–	–	–
S=C(Nc1ccc(Oc2ccccc2)cc1)N1CCOCC1	–	–	–	–	–
CCOC(=O)c1c(NC(=O)COC)sc(C)c1C	–	–	–	–	–
COc1cc(O)c(C(CCN2CCCC(C)C2)c2ccc3c(c2)OCO3)c(OC)c1 (configuration not stated)	–	–	–	–	–
COc1ccc(-c2nc(CSCC(=O)NC3CCN(Cc4ccccc4)CC3)c(C)o2)cc1OC	116	–	–	–	–
CN(CCc1ccccn1)C(=S)Nc1cccc(S(=O)(=O)N(C)C)c1	101	–	–	–	–
CCN(CCCNC(=O)CCCOc1cc(=O)n(C)c2ccccc12)Cc1ccccc1	–	–	–	21	–
O=C(C1CCN(S(=O)(=O)c2cccnc2)CC1)N1CCN(c2ccc(Cl)cc2)CC1	63	-6	–	–	–
Cc1ccc(C(=O)NNC(=S)NC(=O)c2ccco2)cc1	133	–	–	–	–
CCOC(=O)c1cc2c(=O)n3ccccc3nc2n(Cc2ccco2)c1=NC(=O)c1cccnc1	–	–	–	11	–
O=c1[nH]c(C2CCCN(S(=O)(=O)c3ccccc3)C2)nc2c1nnn2Cc1ccccc1Br (configuration not stated)	–	–	–	10	–
CC(=O)n1cc(N(C(=O)CCl)c2ccc([N+](=O)[O-])cc2)c2ccccc21	–	–	–	–	–
CCOC(=O)Cc1nnc2c(Nc3ccc(Cl)cc3)nc3nonc3n12	–	–	–	–	–
CCN(CC)C(=O)CSc1ccccc1N	–	–	–	–	–
COc1cccc(CNC(=O)CCC2CCCN(c3cc(C)nc(N(C)C)n3)C2)c1 (configuration not stated)	–	-6	–	–	–
COc1cc(NC(C)CCCN)c2ncccc2c1 (configuration not stated)	181	–	–	–	–
O=C(Nc1nnc(-c2ccc3c(c2)CCCC3)o1)c1ccccc1	66	–	–	–	–
O=C(COc1coc(CN2CCN(c3ccccc3F)CC2)cc1=O)Nc1ccccc1	–	–	–	32	–
CCOC(=O)C1(CC2CC2)CCN(Cc2cc(Cl)c(O)c(OC)c2)CC1	–	-9	–	–	–
O=C(O)Cc1csc(-c2cccc(F)c2)n1	–	–	–	–	–
COC(=O)CSc1nnc2n(-c3ccc(OC)cc3)c(=O)c3c4c(sc3n12)CCCCC4	–	-7	–	–	–
CCCOc1ccc(N2C(=O)CC(N(CCc3ccccc3)C(=O)c3ccccc3)C2=O)cc1 (configuration not stated)	–	–	–	–	–
CC(c1ccccc1)N1C(=O)c2ccccc2C1O (configuration not stated)	–	–	–	–	–
O=C(O)CCc1cc(I)c(Oc2ccc(O)c(I)c2)c(I)c1	59	–	–	–	–
SMILES	TRPC4 agonist	TRPC4 inh	TRPC6 inh	TRPC4 potent	TRPC6 act
Cc1c(C)n2c(SCC(=O)N3CCN(c4ccccc4)CC3)nnc2[nH]c1=O	–	–	–	–	–
Cc1ccc(C)c(NC(=O)c2cc(=O)c3ccccc3o2)c1	–	–	–	12	–
CC(=O)c1ccc(NC(=S)N2CCN(S(=O)(=O)c3ccc(F)cc3)CC2)cc1	–	–	–	–	–
CCOC(=O)c1c(CSc2ccccc2)n(C)c2cc(Br)c(OC)c(O)c12	–	–	–	–	–
Cc1ccc(NC(=O)Nc2ccc3c(c2)C(=O)OC3)cc1Cl	–	–	–	–	–
COc1cc(OC)cc(-n2nnnc2SCC(=O)N2CCCC2)c1	–	–	–	–	–
COc1ccccc1CNC(=O)C1CC2Cn3c(nc4cc(C)c(C)cc43)C2N1C (configuration not stated)	–	–	–	–	–
CC(=O)c1ccc(NC(=O)CC23CC4CC(C2)CC(n2nnc(C)n2)(C4)C3)cc1	–	–	–	–	–
COc1ccccc1Nc1nc2ccccc2[nH]1	–	–	–	–	–
CN(C)c1ccc(N=Nc2ccccc2C(=O)OCC(=O)N(C)C2CCCCC2)cc1	–	–	–	11	–
CN(C)C(CNC(=O)c1ccc(C(F)(F)F)cc1)c1ccco1 (configuration not stated)	86	-7	–	–	–
COC(=O)c1ccccc1NC(=O)COC(C)=O	–	–	–	–	–
COC(=O)C1=CN(c2ccc(OC)cc2)C=C(C(=O)OC)C1c1cc(OC)c(OC)cc1OC	–	–	–	–	–
CN(C)CC/C=C1/c2ccc(F)cc2Sc2ccc(Cl)cc21	–	–	-5.8	–	–
O=C(O)c1cccc(-c2ccc(/C=N/n3cnc4sc5c(c4c3=O)CCCC5)o2)c1	–	–	–	–	–
Cn1c(SCC(=O)NCc2cccs2)nnc1-c1ccc(O)cc1	–	–	–	–	–
Cc1ccccc1OCC(=O)N/N=C1\SCC(=O)N1Cc1ccccc1	–	–	–	–	–
Cc1ccc(-c2cc(-c3n[nH]c(=S)n3C)c3ccccc3n2)cc1	–	–	–	12	–
CCOC(=O)c1c(N)sc(-c2ccccc2)c1C	–	–	–	–	–
O=c1c2cc(Cl)ccc2nc(-c2ccc(Cl)c(Cl)c2)n1O	237	–	–	–	–
N[C@@H](Cc1cc(I)c(Oc2ccc(O)c(I)c2)c(I)c1)C(=O)O	–	–	–	–	–
CCCCn1c(NC(=O)c2ccccc2)nc2ccccc21	–	-6	–	52	–
CN(CCOc1ccccc1)CC(O)COc1ccccc1 (configuration not stated)	–	-6	–	–	–
COc1ccccc1N(C(=O)c1snc(C(N)=O)c1N)C(C(=O)NC1CCCC1)c1ccc2ncccc2c1 (configuration not stated)	–	-6	–	–	–
